Laboratory results taken from BindingDB's records for doi:10.1021/jm800913d (National Institute On Drug Abuse, 2008).

Experiments:
[1] = target: Kappa-type opioid receptor (Homo sapiens, UniProt P41145); test: Displacement of [125I]IOXY from human recombinant kappa opioid receptor expressed in CHO cells
Outline: (§1)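 Radioligand displacement run in CHO cells stably transfected to express the μ-, δ- or κ-opioid receptor, each receptor in its own line. The method follows the authors' earlier procedure. Each value comes from n=3 determinations.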

[2] = target: Delta-type opioid receptor (Homo sapiens, UniProt P41143); test: Displacement of [125I]IOXY from human recombinant delta opioid receptor expressed in CHO cells; outline: as §1
Chain of Delta-type opioid receptor (P41143 whole entry): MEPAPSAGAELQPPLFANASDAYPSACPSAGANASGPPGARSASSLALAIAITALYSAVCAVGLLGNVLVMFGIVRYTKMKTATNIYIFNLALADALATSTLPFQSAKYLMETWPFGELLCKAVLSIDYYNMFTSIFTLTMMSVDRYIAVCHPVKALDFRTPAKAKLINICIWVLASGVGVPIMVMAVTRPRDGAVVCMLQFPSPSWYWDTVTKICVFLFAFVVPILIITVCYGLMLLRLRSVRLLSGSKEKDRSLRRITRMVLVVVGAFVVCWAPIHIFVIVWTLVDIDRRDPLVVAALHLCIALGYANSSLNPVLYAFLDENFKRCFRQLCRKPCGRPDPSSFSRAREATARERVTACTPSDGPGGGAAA

Mu-type opioid receptor = Mu-type opioid receptor (Homo sapiens, UniProt P35372); test: Displacement of [125I]IOXY from human recombinant mu opioid receptor expressed in CHO cells; outline: as §1
Chain of Mu-type opioid receptor (P35372 whole entry): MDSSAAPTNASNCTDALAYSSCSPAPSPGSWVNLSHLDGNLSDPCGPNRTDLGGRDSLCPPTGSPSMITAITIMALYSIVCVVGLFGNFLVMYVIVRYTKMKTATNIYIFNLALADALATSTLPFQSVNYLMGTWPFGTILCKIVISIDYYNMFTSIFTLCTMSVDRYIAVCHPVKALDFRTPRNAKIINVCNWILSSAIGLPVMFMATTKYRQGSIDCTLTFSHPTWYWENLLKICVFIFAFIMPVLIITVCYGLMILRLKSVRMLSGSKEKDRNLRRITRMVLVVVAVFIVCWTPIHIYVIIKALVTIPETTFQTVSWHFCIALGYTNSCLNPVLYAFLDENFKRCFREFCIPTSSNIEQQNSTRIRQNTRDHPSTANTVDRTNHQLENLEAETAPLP

Chain of Kappa-type opioid receptor (P41145 whole entry): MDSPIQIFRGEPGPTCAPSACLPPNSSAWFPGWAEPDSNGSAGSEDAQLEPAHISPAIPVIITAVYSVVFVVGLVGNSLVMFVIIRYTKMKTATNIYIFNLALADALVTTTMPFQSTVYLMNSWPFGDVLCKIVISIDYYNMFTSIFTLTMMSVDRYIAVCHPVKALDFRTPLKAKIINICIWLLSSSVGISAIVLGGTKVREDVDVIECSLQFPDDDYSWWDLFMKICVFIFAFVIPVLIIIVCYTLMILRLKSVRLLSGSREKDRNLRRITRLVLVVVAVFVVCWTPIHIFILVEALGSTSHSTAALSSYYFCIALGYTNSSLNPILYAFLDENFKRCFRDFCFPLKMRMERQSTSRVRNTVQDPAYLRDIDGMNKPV

Compound | Ki [1] [nM] | Ki [2] [nM] | Ki (Mu-type opioid receptor) [nM]
CN1C[C@@H]2Oc3ccc(O)cc3[C@@]23CCC[C@@H]1C3 [(3R*,6aS*,11aR*)-1,3,4,5,6,11a-Hexahydro-2-methyl-2H-3,6a-methanobenzofuro[2,3-c]azocin-8-ol] | 620 | 2780 | –
CN1C[C@@H]2Oc3c(O)cccc3[C@@]23CCC[C@@H]1C3 [(3R*,6aS*,11aR*)-1,3,4,5,6,11a-Hexahydro-2-methyl-2H-3,6amethanobenzofuro[2,3-c]azocin-10-ol] | 4820 | 3430 | –
Oc1cccc2c1O[C@H]1CN(CCc3ccccc3)[C@@H]3CCC[C@]21C3 [(3R*,6aS*,11aR*)-1,3,4,5,6,11a-Hexahydro-2-phenethyl-2H-3,6a-methanobenzofuro [2,3-c]azocin-10-ol] | 200 | 2840 | 560
CN1CC[C@@]23C[C@@H]1CC[C@H]2Oc1c(O)cccc13 [(4R*,6aS*,11bR*)-2,3,4,5,6,6a-Hexahydro-3-methyl-1H-4,11b-methanobenzofuro[3,2-d]azocine-8-ol] | 910 | – | 3210
CN1CC[C@@]23C[C@@H]1CC[C@H]2Oc1ccc(O)cc13 [(4R*,6aS*,11bR*)-2,3,4,5,6,6a-Hexahydro-3-methyl-1H-4,11bmethanobenzofuro[3,2-d]azocine-10-ol] | – | > 10000 | > 10000
Oc1cccc2c1O[C@@H]1CC[C@H]3C[C@@]21CCN3CCc1ccccc1 [(4R*,6aS*,11bR*)-2,3,4,5,6,6a-Hexahydro-3-phenethyl-1H-4,11b-methanobenzofuro[3,2-d]azocine-8-ol] | 26 | 3710 | 190
Oc1ccc2c(c1)[C@@]13CCN(CCc4ccccc4)[C@@H](CC[C@H]1O2)C3 [(4R*,6aS*,11bR*)-2,3,4,5,6,6a-Hexahydro-3-phenethyl-1H-4,11b-methanobenzofuro[3,2-d]azocine-10-ol] | 78 | 4760 | 740
